Laboratory results reported in ChEMBL document CHEMBL1138488, “Synthesis and biological evaluation of 3,3-difluoropyridine-2,4(1H,3H)-dione and 3-deaza-3-fluorouracil base and nucleoside derivatives” (J Med Chem, 2009).
Active and inactive are the calls of the source. The rule behind the calls is not given here.

Columns and labels:
L1210 = assay: Cytostatic activity against mouse L1210 cells at <=500 uM after 2 days by Coulter counting analysis; format: ADME, cell-based; settings: l1210, 48 h
Method in brief: (§1)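 Murine leukemia L1210 cells were seeded at 50000 cells per well with varying compound concentrations. Viable cell number was counted by Coulter counter after 2 days.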

Vaccinia virus = assay: Antiviral activity against Vaccinia virus infected in HEL cells assessed as inhibition of virus-induced cytopathic effect at <=100 uM; format: functional, organism-based; settings: Orthopoxvirus vaccinia
Punta Toro virus = assay: Antiviral activity against Punta Toro virus infected in african green monkey Vero cells assessed as inhibition of virus-induced cytopathic effect at <=100 uM; format: functional, organism-based
Method in brief: (§2)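 Confluent cell monolayers were inoculated with 100 CCID₅₀ of virus, and virus was adsorbed for 1 h. Residual virus was then removed and cells were incubated with serial compound concentrations ([…], ... µM). Cytopathicity was scored once it reached completion in untreated virus-infected control cultures.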

[1] = test system: Vesicular stomatitis virus; assay: Antiviral activity against Vesicular stomatitis virus infected in human HeLa cells assessed as inhibition of virus-induced cytopathic effect at <=100 uM; format: functional, organism-based
Human respirovirus 3 = assay: Antiviral activity against Parainfluenza virus type 3 infected in african green monkey Vero cells assessed as inhibition of virus-induced cytopathic effect at <=100 uM; format: functional, organism-based; method in brief: as §2
Human alphaherpesvirus 3 [2] = assay: Antiviral activity against thymidine kinase expressing Varicella zoster virus Oka infected in human HEL cells assessed as inhibition of virus-induced cytopathic effect at <=100 uM; format: functional, organism-based; method in brief: as §2
Human betaherpesvirus 5 [3] = assay: Antiviral activity against HCMV AD169 infected in HEL cells assessed as inhibition of virus-induced cytopathic effect at <=100 uM; format: functional, organism-based; method in brief: as §2
CCRF-CEM = assay: Cytostatic activity against human CEM cells at <=500 uM after 3 days by Coulter counting analysis; format: cell-based; settings: 72 h
Method in brief: (§3)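 Molt4/C8 or CEM lymphocytes were seeded at 75000 cells per well with varying compound concentrations. Viable cells were counted by Coulter counter after 3 days. CC₅₀ is the concentration inhibiting cell proliferation by 50%.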

Human alphaherpesvirus 3 [4] = assay: Antiviral activity against thymidine kinase deficient Varicella zoster virus 07/1 infected in human HEL cells assessed as inhibition of virus-induced cytopathic effect at <=100 uM; format: functional, organism-based; method in brief: as §2
[5] = test system: Vesicular stomatitis virus; assay: Antiviral activity against Vesicular stomatitis virus infected in HEL cells assessed as inhibition of virus-induced cytopathic effect at <=100 uM; format: functional, organism-based
[6] = Cytostatic activity against human CEM cells after 3 days by Coulter counting analysis; format: cell-based, CCRF-CEM; method in brief: as §3
[7] = test system: Human immunodeficiency virus 2; assay: Antiviral activity against HIV2 ROD replication in human CEM cells assessed as virus-induced giant cell formation at <=100 uM after 4 days; format: functional, organism-based; settings: CCRF-CEM
Method in brief: (§4)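 CEM cells (~3 × 10⁵ cells/cm³) were infected with 100 CCID₅₀/mL of HIV-1(III_B) or HIV-2(ROD) and seeded into wells containing compound dilutions. After 4 days at 37 °C, virus-induced giant cell formation was examined microscopically.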

[8] = Cytostatic activity against mouse L1210 cells after 2 days by Coulter counting analysis; format: ADME, cell-based; method in brief: as §1
Human alphaherpesvirus 1 [9] = assay: Antiviral activity against acyclovir-resistant […] kinase-deficient HSV1 KOS infected in HEL cells assessed as virus-induced cytopathic effect at <=100 uM; format: functional, organism-based
Human alphaherpesvirus 2 = assay: Antiviral activity against HSV2 strain G infected in HEL cells assessed as virus-induced cytopathic effect at <=100 uM; format: functional, organism-based
Sindbis virus = assay: Antiviral activity against Sindbis virus infected in african green monkey Vero cells assessed as inhibition of virus-induced cytopathic effect at <=100 uM; format: functional, organism-based; method in brief: as §2
[10] = test system: Respiratory syncytial virus; assay: Antiviral activity against Respiratory syncytial virus infected in human HeLa cells assessed as inhibition of virus-induced cytopathic effect at <=100 uM; format: functional, organism-based; method in brief: as §2
[11] = test system: Mammalian orthoreovirus 3; assay: Antiviral activity against Reovirus 3 infected in african green monkey Vero cells assessed as inhibition of virus-induced cytopathic effect at <=100 uM; format: functional, organism-based
[12] = test system: Moloney murine sarcoma virus; assay: Antiviral activity against Moloney sarcoma virus replication infected in mouse […] cells assessed as virus-induced transformation of cells at <=100 uM measured on day 6 postinfection; format: functional, organism-based
Method in brief: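 Murine C3H/3T3 embryo fibroblasts were grown to confluency and infected with Moloney murine sarcoma virus at 75 focus-forming units. Compound concentrations were then added, and virus-induced transformation was examined microscopically at day 6 postinfection.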

Coxsackievirus B4 = assay: Antiviral activity against Coxsackievirus B4 infected in human HeLa cells assessed as inhibition of virus-induced cytopathic effect at <=100 uM; format: functional, organism-based; method in brief: as §2
[13] = Cytostatic activity against human Molt4/C8 cells at <=500 uM after 3 days by Coulter counting analysis; format: ADME, cell-based; settings: molt-4, 72 h; method in brief: as §3
Human betaherpesvirus 5 [14] = assay: Antiviral activity against HCMV Davis infected in HEL cells assessed as inhibition of virus-induced cytopathic effect at <=100 uM; format: functional, organism-based; method in brief: as §2
Human alphaherpesvirus 1 [15] = assay: Antiviral activity against HSV1 KOS infected in HEL cells assessed as virus-induced cytopathic effect at <=100 uM; format: functional, organism-based
[16] = test system: Human immunodeficiency virus 1; assay: Antiviral activity against HIV1 3B replication in human CEM cells assessed as virus-induced giant cell formation at <=100 uM after 4 days; format: functional, organism-based; settings: CCRF-CEM; method in brief: as §4
[17] = Cytostatic activity against human Molt4/C8 cells after 3 days by Coulter counting analysis; format: ADME, cell-based, MOLT-4; method in brief: as §3

Compound | Activity (L1210) | Activity (Vaccinia virus) | Activity (Punta Toro virus) | Activity [1] | Activity (Human respirovirus 3) | Activity (Human alphaherpesvirus 3 [2]) | Activity (Human betaherpesvirus 5 [3]) | Activity (CCRF-CEM) | Activity (Human alphaherpesvirus 3 [4]) | Activity [5] | Activity [7] | Activity (Human alphaherpesvirus 1 [9]) | Activity (Human alphaherpesvirus 2) | Activity (Sindbis virus) | Activity [10] | Activity [11] | Activity [12] | Activity (Coxsackievirus B4) | Activity [13] | Activity (Human betaherpesvirus 5 [14]) | further results
O=c1c(F)c(O)ccn1[C@@H]1O[C@H](CO)[C@@H](O)[C@H]1O | Not Active | inactive | inactive | inactive | inactive | inactive | inactive | Not Active | inactive | inactive | inactive | inactive | inactive | inactive | inactive | inactive | inactive | inactive | Not Active | inactive | CC50 at 72 h [6]: 9.6 µM; CC50 at 48 h [8]: 6.7 µM; Activity (Human alphaherpesvirus 1 [15]): inactive; Activity [16]: inactive; CC50 at 72 h [17]: 4.4 µM
O=c1c(F)c(O)ccn1[C@@H]1O[C@H](CO)[C@@H](O)[C@@H]1O | Not Active | inactive | inactive | inactive | inactive | inactive | inactive | Not Active | inactive | inactive | inactive | inactive | inactive | inactive | inactive | inactive | inactive | inactive | Not Active | inactive | Activity (Human alphaherpesvirus 1 [15]): inactive; Activity [16]: inactive
CC1(O)C=CN([C@@H]2O[C@H](CO)[C@@H](O)[C@H]2O)C(=O)C1(F)F (some centres undefined) | Not Active | inactive | inactive | inactive | inactive | inactive | inactive | Not Active | inactive | inactive | inactive | inactive | inactive | inactive | inactive | inactive | inactive | inactive | Not Active | inactive | Activity (Human alphaherpesvirus 1 [15]): inactive; Activity [16]: inactive
